{
  "source": "paper PMC2887662",
  "about": "(Journal of medicinal chemistry, 2010)",
  "key": {"[1]": {"tested_on": "panel of six different human tumor cell lines", "assay": "Antiproliferative activity, panel of six cell lines", "format": "cell-based", "settings": "for antiproliferative activity (in words): six human tumor cell lines; for IC50: Homo sapiens, read-out: IC50 values, range against the cell lines", "outline": "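Cells in RPMI-1640 (Jurkat, HL-60, K562) or DMEM (MCF7, A549, HeLa) with 10% FBS and penicillin/streptomycin. 8 × 10^3 cells/well were preincubated 18 h, then exposed to a range of test compound concentrations in complete medium for 72 h at 37 °C, 5% CO2. Viability was read by MTT.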"}, "[2]": {"tested_on": "caspase-3 in Jurkat cells", "assay": "Caspase-3 activation by flow cytometry", "format": "cell-based, human", "settings": "50 nM, 24, 48, 72 h", "outline": "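After different incubation times with test compound, cells are pelleted and fixed in Cytofix buffer for 20 min, then washed with Perm/Wash. They are stained for 30 min with a FITC-conjugated antibody against the human active caspase-3 fragment, washed and analysed by flow cytometry. Results are given as percentage of caspase-3 active fragment positive cells.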"}, "HUVECs expressing GFP": {"tested_on": "HUVECs expressing GFP", "assay": "Endothelial cell shape change assay", "format": "cell-based, human", "settings": "30 min after drug addition", "outline": "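GFP-expressing HUVECs were grown in EGM-2 with endothelial cell growth supplement and seeded on collagen-coated slides 1 day before assay. Morphology and GFP fluorescence were imaged by confocal microscopy before and at several times after test compound addition. The GFP-positive cell area was quantified by image analysis.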"}, "Jurkat cells [3]": {"tested_on": "Jurkat cells", "assay": "Annexin-V/PI apoptosis assay", "format": "cell-based, human", "settings": "50 nM, 24-72 h", "outline": "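After treatment for different times, Jurkat cells are co-stained with annexin-V-FITC (per the kit instructions) and PI. They are analysed by flow cytometry with excitation at 488 nm and emission filters at 525 nm (FITC, green) and 585 nm (PI, red). Externalised phosphatidylserine is scored as annexin-V positive cells.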"}, "[4]": {"tested_on": "chick aortic vascular sprouts", "assay": "Chick aortic ring assay", "format": "cell-based", "settings": "30 min incubation", "outline": "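Aortic arches from day 14 chick embryos were cut into cross-sectional slices and embedded in Matrigel with complete medium. Endothelial sprouts or channels formed over 24–48 h. Various concentrations of test compound were then added, and vascular channels were photographed before and 30 min after addition.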"}, "Jurkat cells [5]": {"tested_on": "Jurkat cells", "assay": "Flow cytometric cell cycle analysis, Jurkat", "format": "cell-based, human"}, "Jurkat cells [6]": {"tested_on": "Jurkat cells", "assay": "Mitochondrial membrane potential", "format": "cell-based, human", "settings": "50 nM", "outline": "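Mitochondrial potential is probed with the lipophilic cation JC-1. After different treatment times, cells are pelleted and resuspended in HBSS containing 1 µM JC-1, held for 10 min at 37 °C, then spun and resuspended in HBSS. Polarised mitochondria form aggregates with shifted emission. On depolarisation, JC-1 monomers emit at 530 nm.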"}, "HeLa cells": {"tested_on": "HeLa cells", "assay": "Flow cytometric cell cycle analysis, HeLa", "format": "cell-based, human", "settings": "for G2/M cell population: 30 nM, 48 h, control 12%; for cell cycle effect in HeLa: 7 to 250 nM, 24 h"}, "Jurkat cells [7]": {"tested_on": "Jurkat cells", "assay": "Mitochondrial ROS production", "format": "cell-based, human", "settings": "up to 72 h, HE and H2DCFDA", "outline": "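After different treatment times, cells are pelleted and resuspended in HBSS containing hydroethidine (2.5 µM) or H2DCFDA (0.1 µM). They are incubated for 30 min at 37 °C, spun and resuspended in HBSS. Fluorescence is recorded directly by flow cytometry, with excitation at 488 nm and emission at 585 nm (ethidium, from superoxide) or 530 nm (DCF, from peroxides).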"}, "[8]": {"tested_on": "PARP and Bcl-2 in Jurkat cells", "assay": "Western blot for PARP cleavage and Bcl-2 expression", "format": "cell-based, human", "settings": "50 nM; for PARP cleavage: 24 h", "outline": "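Jurkat cells were treated with test compound for varying times, washed in cold PBS and lysed on ice for 30 min. Lysates were spun at 15000g, 4 °C, 10 min, and protein was measured by BCA. 20 µg protein per lane was run on 7.5–15% SDS–PAGE and blotted to PVDF. Blots were probed with rabbit anti-Bcl-2 or anti-PARP (1:1000, 2 h, RT), then HRP secondary, and developed by ECL. Blots were stripped and reprobed for β-actin as loading control.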"}},
  "note": "“Also recorded” adds a separate entry of the source.",
  "data": [
    {"smiles": "CCOc1cccc(-c2ncnn2-c2cc(OC)c(OC)c(OC)c2)c1", "note": "[Compound 4m]", "values": [
      {"measurement": "antiproliferative activity (in words)", "setting": "[1]", "value": "inactivity"}
    ]},
    {"smiles": "COc1cc(-n2ncnc2-c2ccc(F)cc2)cc(OC)c1OC", "note": "[Compound 4b]", "values": [
      {"measurement": "antiproliferative activity (in words)", "setting": "[1]", "value": "did not yield active compounds"}
    ]},
    {"smiles": "COc1cccc(-c2ncnn2-c2cc(OC)c(OC)c(OC)c2)c1", "note": "[Compound 4i]", "values": [
      {"measurement": "antiproliferative activity (in words)", "setting": "[1]", "value": "dramatic drop of potency; also recorded: inactivity"}
    ]},
    {"smiles": "COc1ccc(/C=C\\c2cc(OC)c(OC)c(OC)c2)cc1O", "note": "[CA-4, combretastatin A-4, reference compound]", "values": [
      {"measurement": "IC50", "setting": "[1]", "value": "0.004 to 0.37", "unit": "µM"}
    ]},
    {"smiles": "COc1ccccc1-c1ncnn1-c1cc(OC)c(OC)c(OC)c1", "note": "[Compound 4j]", "values": [
      {"measurement": "antiproliferative activity (in words)", "setting": "[1]", "value": "dramatic drop of potency"}
    ]},
    {"smiles": "COc1cc(-n2ncnc2-c2ccccc2)cc(OC)c1OC", "note": "[Compound 4a]", "values": [
      {"measurement": "antiproliferative activity (in words)", "setting": "[1]", "value": "did not yield active compounds"}
    ]},
    {"smiles": "COc1cc(-n2ncnc2-c2ccc(Cl)cc2)cc(OC)c1OC", "note": "[Compound 4d]", "values": [
      {"measurement": "antiproliferative activity (in words)", "setting": "[1]", "value": "did not yield active compounds"}
    ]},
    {"smiles": "CCOc1ccc(-c2ncnn2-c2cc(OC)c(OC)c(OC)c2)cc1", "note": "[Compound 4l, 1-(3,4,5-Trimethoxyphenyl)-5-(4-ethoxyphenyl)-1H-1,2,4-triazole]", "values": [
      {"measurement": "caspase-3 activation", "setting": "[2]", "value": "activation of caspase-3 in a time-dependent manner"},
      {"measurement": "lowest concentration causing HUVEC retraction and membrane blebs", "setting": "HUVECs expressing GFP", "value": 0.5, "unit": "µM"},
      {"measurement": "induction of apoptosis (annexin-V positive cells)", "setting": "Jurkat cells [3]", "value": "significant induction of apoptotic cells after 24 h"},
      {"measurement": "effect on vascular sprouts from chick aortic ring", "setting": "[4]", "value": "disrupted formation of vascular sprouts"},
      {"measurement": "cell cycle effect in Jurkat", "setting": "Jurkat cells [5]", "value": "significant block in the G2/M phase"},
      {"measurement": "mitochondrial transmembrane potential (JC-1)", "setting": "Jurkat cells [6]", "value": "depolarization of the mitochondrial membrane potential"},
      {"measurement": "G2/M cell population", "setting": "HeLa cells", "value": "over 70%"},
      {"measurement": "cell cycle effect in HeLa", "setting": "HeLa cells", "value": "clear G2/M arrest pattern in a concentration-dependent manner"},
      {"measurement": "ROS production", "setting": "Jurkat cells [7]", "value": "induced the production of large amounts of ROS"},
      {"measurement": "Bcl-2 expression", "setting": "[8]", "value": "decreased expression of Bcl-2"},
      {"measurement": "PARP cleavage", "setting": "[8]", "value": "extensive formation of the typical 89 kDa fragment of PARP"}
    ]},
    {"smiles": "COc1cc(-n2ncnc2-c2cccc([N+](=O)[O-])c2)cc(OC)c1OC", "note": "[Compound 4r]", "values": [
      {"measurement": "antiproliferative activity (in words)", "setting": "[1]", "value": "did not yield active compounds"}
    ]},
    {"smiles": "COc1cc(-n2ncnc2-c2ccc(Cl)c(Cl)c2)cc(OC)c1OC", "note": "[Compound 4f]", "values": [
      {"measurement": "antiproliferative activity (in words)", "setting": "[1]", "value": "did not yield active compounds"}
    ]},
    {"smiles": "CCOc1ccc(-c2ncnn2-c2cc(OC)c(OC)c(OC)c2)cc1Cl", "note": "[Compound 4o, 5-(3-Chloro-4-ethoxyphenyl)-1-(3,4,5-trimethoxyphenyl)-1H-1,2,4-triazole]", "values": [
      {"measurement": "caspase-3 activation", "setting": "[2]", "value": "activation of caspase-3 in a time-dependent manner"},
      {"measurement": "induction of apoptosis (annexin-V positive cells)", "setting": "Jurkat cells [3]", "value": "significant induction of apoptotic cells after 24 h"},
      {"measurement": "IC50", "setting": "[1]", "value": "0.003 to 0.02", "unit": "µM"},
      {"measurement": "cell cycle effect in Jurkat", "setting": "Jurkat cells [5]", "value": "significant block in the G2/M phase"},
      {"measurement": "mitochondrial transmembrane potential (JC-1)", "setting": "Jurkat cells [6]", "value": "depolarization of the mitochondrial membrane potential"},
      {"measurement": "G2/M cell population", "setting": "HeLa cells", "value": "over 70%"},
      {"measurement": "cell cycle effect in HeLa", "setting": "HeLa cells", "value": "clear G2/M arrest pattern in a concentration-dependent manner"},
      {"measurement": "ROS production", "setting": "Jurkat cells [7]", "value": "induced the production of large amounts of ROS"},
      {"measurement": "Bcl-2 expression", "setting": "[8]", "value": "decreased expression of Bcl-2"},
      {"measurement": "PARP cleavage", "setting": "[8]", "value": "extensive formation of the typical 89 kDa fragment of PARP"}
    ]},
    {"smiles": "COc1cc(-n2ncnc2-c2cccc(F)c2)cc(OC)c1OC", "note": "[Compound 4c]", "values": [
      {"measurement": "antiproliferative activity (in words)", "setting": "[1]", "value": "did not yield active compounds"}
    ]}
  ]
}
